pKi: −log10 of the molar value. The source made the active and inactive calls. The calls are words filed in the database; no cut-off is given here.
Target: T1, 5'-nucleotidase (Rattus norvegicus, UniProt P21588)
T1 sequence (P21588 whole entry): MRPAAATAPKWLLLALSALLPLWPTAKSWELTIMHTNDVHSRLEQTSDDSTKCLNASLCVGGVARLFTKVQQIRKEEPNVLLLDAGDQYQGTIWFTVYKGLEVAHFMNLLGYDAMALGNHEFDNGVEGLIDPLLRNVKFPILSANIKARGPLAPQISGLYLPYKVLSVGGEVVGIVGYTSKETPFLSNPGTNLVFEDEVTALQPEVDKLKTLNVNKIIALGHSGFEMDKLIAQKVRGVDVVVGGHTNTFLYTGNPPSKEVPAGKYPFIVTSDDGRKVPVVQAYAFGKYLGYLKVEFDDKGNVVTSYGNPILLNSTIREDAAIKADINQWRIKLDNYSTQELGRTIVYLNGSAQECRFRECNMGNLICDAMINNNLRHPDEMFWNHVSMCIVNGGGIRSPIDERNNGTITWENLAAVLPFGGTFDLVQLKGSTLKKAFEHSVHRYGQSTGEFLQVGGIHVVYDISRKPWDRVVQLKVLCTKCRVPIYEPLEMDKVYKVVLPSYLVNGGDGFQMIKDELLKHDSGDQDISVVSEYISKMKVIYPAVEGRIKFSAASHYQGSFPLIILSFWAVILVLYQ
Assay: Inhibition of purified recombinant soluble rat CD73 expressed in Sf9 cells [3H]AMP as substrate incubated for 25 mins by scintillation counting method
Summary of the method: (§1)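 Radiometric CD73 assay in 25 mM Tris, 140 mM NaCl, 25 mM NaH2PO4, pH 7.4. Enzyme per vial: rat CD73 1.63 ng, human CD73 0.365 ng, MDA-MB-231 membranes 7.4 ng protein. […] 25 min at 37 °C, shaking. Stopped with cold LaCl3/sodium acetate pH 4.0 to precipitate substrate. Filtrate counted by scintillation. Full curves; Ki from IC50 via Cheng–Prusoff.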

| SMILES | pKi |
| --- | --- |
| NNc1nc(N)c2ncn([C@@H]3O[C@H](COP(=O)(O)CP(=O)(O)O)[C@@H](O)[C@H]3O)c2n1 | 6.94 |
| Nc1nc2c(ncn2[C@@H]2O[C@H](COP(=O)(O)CP(=O)(O)O)[C@@H](O)[C@H]2O)c(=O)[nH]1 [PHOSPHOMETHYLPHOSPHONIC ACID GUANOSYL ESTER] | 5.95 |
| Nc1nc(SCCC2CCCCC2)nc2c1ncn2[C@@H]1O[C@H](COP(=O)(O)CP(=O)(O)O)[C@@H](O)[C@H]1O | 7.25 |
| Nc1nc(Cl)c2ncn([C@@H]3O[C@H](COP(=O)(O)CP(=O)(O)O)[C@@H](O)[C@H]3O)c2n1 | 6.57 |

More lines, now with the values ahead:

| pKi | SMILES |
| --- | --- |
| 5.64 | Nc1nc(N2CCNCC2)nc2c1ncn2[C@@H]1O[C@H](COP(=O)(O)CP(=O)(O)O)[C@@H](O)[C@H]1O |
| 7.73 | Nc1nc(Cl)nc2c1ncn2[C@@H]1O[C@H](COP(=O)(O)CP(=O)(O)O)[C@@H](O)[C@H]1O |

Target: T2, 5'-nucleotidase (Homo sapiens, UniProt P21589)
T2 sequence (P21589 whole entry): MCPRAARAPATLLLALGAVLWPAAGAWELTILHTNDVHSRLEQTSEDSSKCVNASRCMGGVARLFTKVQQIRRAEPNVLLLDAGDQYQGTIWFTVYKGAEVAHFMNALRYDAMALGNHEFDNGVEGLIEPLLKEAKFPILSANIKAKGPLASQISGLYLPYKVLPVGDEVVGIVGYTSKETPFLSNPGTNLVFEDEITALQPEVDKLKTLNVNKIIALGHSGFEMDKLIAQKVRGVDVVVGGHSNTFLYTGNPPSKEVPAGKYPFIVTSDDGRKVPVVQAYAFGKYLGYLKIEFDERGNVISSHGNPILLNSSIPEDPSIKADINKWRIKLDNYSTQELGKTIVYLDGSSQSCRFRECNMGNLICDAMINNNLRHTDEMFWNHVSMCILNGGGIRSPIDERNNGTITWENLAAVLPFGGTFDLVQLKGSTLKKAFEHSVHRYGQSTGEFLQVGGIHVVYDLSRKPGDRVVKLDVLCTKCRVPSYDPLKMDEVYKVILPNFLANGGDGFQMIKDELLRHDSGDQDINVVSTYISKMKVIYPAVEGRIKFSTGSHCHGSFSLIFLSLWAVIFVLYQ
Assay: Inhibition of purified recombinant soluble human CD73 expressed in Sf9 cells [3H]AMP as substrate incubated for 25 mins by scintillation counting method
Summary of the method: as §1

| SMILES | pKi |
| --- | --- |
| NNc1nc(N)c2ncn([C@@H]3O[C@H](COP(=O)(O)CP(=O)(O)O)[C@@H](O)[C@H]3O)c2n1 | 7.81 |
| Nc1nc2c(ncn2[C@@H]2O[C@H](COP(=O)(O)CP(=O)(O)O)[C@@H](O)[C@H]2O)c(=O)[nH]1 [PHOSPHOMETHYLPHOSPHONIC ACID GUANOSYL ESTER] | 6.39 |
| Nc1nc(SCCC2CCCCC2)nc2c1ncn2[C@@H]1O[C@H](COP(=O)(O)CP(=O)(O)O)[C@@H](O)[C@H]1O | 7.33 |
| Nc1nc(Cl)c2ncn([C@@H]3O[C@H](COP(=O)(O)CP(=O)(O)O)[C@@H](O)[C@H]3O)c2n1 | 7.63 |

Continued, values first:

| pKi | SMILES |
| --- | --- |
| 6.74 | Nc1nc(N2CCNCC2)nc2c1ncn2[C@@H]1O[C@H](COP(=O)(O)CP(=O)(O)O)[C@@H](O)[C@H]1O |
| 8.23 | Nc1nc(Cl)nc2c1ncn2[C@@H]1O[C@H](COP(=O)(O)CP(=O)(O)O)[C@@H](O)[C@H]1O |

Target: T2, 5'-nucleotidase
Assay: Inhibition of native CD73 in human MDA-MB-231 cell membrane preparations [3H]AMP as substrate incubated for 25 mins by scintillation counting method
Type: cell membranes
Summary of the method: as §1

| SMILES | pKi |
| --- | --- |
| NNc1nc(N)c2ncn([C@@H]3O[C@H](COP(=O)(O)CP(=O)(O)O)[C@@H](O)[C@H]3O)c2n1 | 7.81 |
| Nc1nc2c(ncn2[C@@H]2O[C@H](COP(=O)(O)CP(=O)(O)O)[C@@H](O)[C@H]2O)c(=O)[nH]1 [PHOSPHOMETHYLPHOSPHONIC ACID GUANOSYL ESTER] | 6.59 |
| Nc1nc(SCCC2CCCCC2)nc2c1ncn2[C@@H]1O[C@H](COP(=O)(O)CP(=O)(O)O)[C@@H](O)[C@H]1O | 7.31 |
| Nc1nc(Cl)c2ncn([C@@H]3O[C@H](COP(=O)(O)CP(=O)(O)O)[C@@H](O)[C@H]3O)c2n1 | 7.49 |

The next lines start with the values.

| pKi | SMILES |
| --- | --- |
| 6.62 | Nc1nc(N2CCNCC2)nc2c1ncn2[C@@H]1O[C@H](COP(=O)(O)CP(=O)(O)O)[C@@H](O)[C@H]1O |
| 8.34 | Nc1nc(Cl)nc2c1ncn2[C@@H]1O[C@H](COP(=O)(O)CP(=O)(O)O)[C@@H](O)[C@H]1O |

Test system: not listed separately
Assay: Selectivity index, ratio of Ki for inhibition of purified recombinant soluble rat CD73 expressed in Sf9 cells to Ki for inhibition of purified recombinant soluble human CD73 expressed in Sf9 cells

| SMILES | Ratio Ki |
| --- | --- |
| Nc1nc(N2CCNCC2)nc2c1ncn2[C@@H]1O[C@H](COP(=O)(O)CP(=O)(O)O)[C@@H](O)[C@H]1O | 12.5 |
| NNc1nc(N)c2ncn([C@@H]3O[C@H](COP(=O)(O)CP(=O)(O)O)[C@@H](O)[C@H]3O)c2n1 | 7.5 |
| Nc1nc(Cl)c2ncn([C@@H]3O[C@H](COP(=O)(O)CP(=O)(O)O)[C@@H](O)[C@H]3O)c2n1 | 6.3 |

Target: T3, Ectonucleotide pyrophosphatase/phosphodiesterase family member 1 (Homo sapiens) (UniProt P22413)
T3 sequence (whole entry): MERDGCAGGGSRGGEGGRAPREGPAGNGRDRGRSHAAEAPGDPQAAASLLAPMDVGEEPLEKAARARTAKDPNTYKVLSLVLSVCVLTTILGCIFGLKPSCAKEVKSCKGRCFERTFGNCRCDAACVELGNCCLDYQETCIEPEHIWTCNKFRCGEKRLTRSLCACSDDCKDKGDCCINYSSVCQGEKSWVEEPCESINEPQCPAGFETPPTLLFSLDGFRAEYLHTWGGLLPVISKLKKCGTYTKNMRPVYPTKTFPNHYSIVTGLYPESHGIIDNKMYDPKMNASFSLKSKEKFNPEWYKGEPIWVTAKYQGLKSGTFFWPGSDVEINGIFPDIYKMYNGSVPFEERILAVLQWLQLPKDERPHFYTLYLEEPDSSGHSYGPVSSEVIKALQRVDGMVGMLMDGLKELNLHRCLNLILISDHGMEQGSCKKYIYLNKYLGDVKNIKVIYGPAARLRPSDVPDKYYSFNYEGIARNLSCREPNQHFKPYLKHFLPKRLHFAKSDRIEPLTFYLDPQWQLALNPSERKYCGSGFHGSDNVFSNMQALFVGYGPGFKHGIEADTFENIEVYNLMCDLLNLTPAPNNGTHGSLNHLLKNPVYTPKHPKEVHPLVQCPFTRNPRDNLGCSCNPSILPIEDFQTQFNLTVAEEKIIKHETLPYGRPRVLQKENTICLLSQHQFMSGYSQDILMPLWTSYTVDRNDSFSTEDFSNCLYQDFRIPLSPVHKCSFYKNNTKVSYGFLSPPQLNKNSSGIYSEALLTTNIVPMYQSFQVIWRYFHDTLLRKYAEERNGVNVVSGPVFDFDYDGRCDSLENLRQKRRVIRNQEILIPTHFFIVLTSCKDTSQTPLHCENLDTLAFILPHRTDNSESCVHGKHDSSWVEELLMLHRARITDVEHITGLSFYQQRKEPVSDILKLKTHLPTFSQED
Assay: Inhibition of human recombinant NPP1 at 10 uM using p-nitrophenyl thymidine monophosphate substrate incubated for 30 mins by colorimetry

| inhibition | SMILES |
| --- | --- |
| inactive | Nc1nc(Cl)nc2c1ncn2[C@@H]1O[C@H](COP(=O)(O)CP(=O)(O)O)[C@@H](O)[C@H]1O |
| inactive | Nc1nc(SCCC2CCCCC2)nc2c1ncn2[C@@H]1O[C@H](COP(=O)(O)CP(=O)(O)O)[C@@H](O)[C@H]1O |
| inactive | Nc1nc(Cl)c2ncn([C@@H]3O[C@H](COP(=O)(O)CP(=O)(O)O)[C@@H](O)[C@H]3O)c2n1 |

Target: Autotaxin (Homo sapiens) (UniProt Q13822)
Assay: Inhibition of human recombinant NPP2 at 10 uM using p-nitrophenyl thymidine monophosphate substrate incubated for 30 mins by colorimetry

| inhibition | SMILES |
| --- | --- |
| inactive | Nc1nc(Cl)nc2c1ncn2[C@@H]1O[C@H](COP(=O)(O)CP(=O)(O)O)[C@@H](O)[C@H]1O |
| inactive | Nc1nc(SCCC2CCCCC2)nc2c1ncn2[C@@H]1O[C@H](COP(=O)(O)CP(=O)(O)O)[C@@H](O)[C@H]1O |
| inactive | Nc1nc(Cl)c2ncn([C@@H]3O[C@H](COP(=O)(O)CP(=O)(O)O)[C@@H](O)[C@H]3O)c2n1 |

Target: T4, Ectonucleotide pyrophosphatase/phosphodiesterase family member 3 (Homo sapiens) (UniProt O14638)
T4 sequence (whole entry): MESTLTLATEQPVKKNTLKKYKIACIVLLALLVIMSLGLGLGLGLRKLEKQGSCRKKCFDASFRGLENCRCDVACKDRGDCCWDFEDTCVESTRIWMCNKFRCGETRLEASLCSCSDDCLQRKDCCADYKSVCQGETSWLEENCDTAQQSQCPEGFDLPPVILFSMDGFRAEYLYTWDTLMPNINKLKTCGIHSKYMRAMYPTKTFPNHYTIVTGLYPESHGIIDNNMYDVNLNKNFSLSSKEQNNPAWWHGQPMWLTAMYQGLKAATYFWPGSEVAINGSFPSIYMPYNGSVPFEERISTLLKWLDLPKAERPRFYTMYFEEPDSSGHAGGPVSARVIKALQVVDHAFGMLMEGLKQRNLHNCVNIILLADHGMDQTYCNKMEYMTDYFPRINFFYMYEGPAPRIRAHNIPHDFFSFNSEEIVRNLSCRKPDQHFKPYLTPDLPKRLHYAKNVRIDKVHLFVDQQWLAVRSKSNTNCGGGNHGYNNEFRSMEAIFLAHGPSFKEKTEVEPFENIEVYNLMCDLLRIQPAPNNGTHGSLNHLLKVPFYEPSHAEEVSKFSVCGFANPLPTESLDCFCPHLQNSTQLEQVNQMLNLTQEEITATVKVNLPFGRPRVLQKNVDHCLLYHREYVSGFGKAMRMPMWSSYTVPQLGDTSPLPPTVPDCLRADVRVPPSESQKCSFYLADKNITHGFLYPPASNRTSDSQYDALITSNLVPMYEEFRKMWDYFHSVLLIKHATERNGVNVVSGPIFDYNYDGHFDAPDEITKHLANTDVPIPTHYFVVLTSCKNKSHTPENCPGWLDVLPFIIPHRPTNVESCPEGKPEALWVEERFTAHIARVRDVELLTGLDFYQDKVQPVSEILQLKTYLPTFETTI
Assay: Inhibition of human recombinant NPP3 at 10 uM using p-nitrophenyl thymidine monophosphate substrate incubated for 30 mins by colorimetry

| inhibition | SMILES |
| --- | --- |
| inactive | Nc1nc(Cl)nc2c1ncn2[C@@H]1O[C@H](COP(=O)(O)CP(=O)(O)O)[C@@H](O)[C@H]1O |
| inactive | Nc1nc(SCCC2CCCCC2)nc2c1ncn2[C@@H]1O[C@H](COP(=O)(O)CP(=O)(O)O)[C@@H](O)[C@H]1O |
| inactive | Nc1nc(Cl)c2ncn([C@@H]3O[C@H](COP(=O)(O)CP(=O)(O)O)[C@@H](O)[C@H]3O)c2n1 |

Target: P2Y purinoceptor 1 (Homo sapiens) (UniProt P47900)
Sequence (P47900 whole entry): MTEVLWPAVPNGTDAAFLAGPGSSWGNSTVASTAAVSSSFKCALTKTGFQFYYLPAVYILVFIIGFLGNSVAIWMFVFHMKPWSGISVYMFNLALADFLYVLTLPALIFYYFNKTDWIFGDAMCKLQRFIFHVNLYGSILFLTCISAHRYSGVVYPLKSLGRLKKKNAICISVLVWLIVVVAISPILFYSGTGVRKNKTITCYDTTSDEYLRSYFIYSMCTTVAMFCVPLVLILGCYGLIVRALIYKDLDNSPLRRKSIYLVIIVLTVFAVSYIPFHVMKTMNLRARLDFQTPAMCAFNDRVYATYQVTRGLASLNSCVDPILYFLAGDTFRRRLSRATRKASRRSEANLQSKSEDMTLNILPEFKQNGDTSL
Assay: Activation of recombinant human P2Y1 receptor expressed in human 1321N1 cells assessed as stimulation of calcium mobilization at 10 uM by fluorescence based assay
Type: functional, cell-based

| SMILES | Activity |
| --- | --- |
| Nc1nc(SCCC2CCCCC2)nc2c1ncn2[C@@H]1O[C@H](COP(=O)(O)CP(=O)(O)O)[C@@H](O)[C@H]1O | inactive |
| Nc1nc(Cl)c2ncn([C@@H]3O[C@H](COP(=O)(O)CP(=O)(O)O)[C@@H](O)[C@H]3O)c2n1 | inactive |

Continued, values first:

| Activity | SMILES |
| --- | --- |
| inactive | Nc1nc(Cl)nc2c1ncn2[C@@H]1O[C@H](COP(=O)(O)CP(=O)(O)O)[C@@H](O)[C@H]1O |
| Active | Nc1ncnc2c1ncn2[C@@H]1O[C@H](COP(=O)(O)OP(=O)(O)O)[C@@H](O)[C@H]1O |

Target: P2Y purinoceptor 12 (Homo sapiens) (UniProt Q9H244)
Sequence (Q9H244 whole entry): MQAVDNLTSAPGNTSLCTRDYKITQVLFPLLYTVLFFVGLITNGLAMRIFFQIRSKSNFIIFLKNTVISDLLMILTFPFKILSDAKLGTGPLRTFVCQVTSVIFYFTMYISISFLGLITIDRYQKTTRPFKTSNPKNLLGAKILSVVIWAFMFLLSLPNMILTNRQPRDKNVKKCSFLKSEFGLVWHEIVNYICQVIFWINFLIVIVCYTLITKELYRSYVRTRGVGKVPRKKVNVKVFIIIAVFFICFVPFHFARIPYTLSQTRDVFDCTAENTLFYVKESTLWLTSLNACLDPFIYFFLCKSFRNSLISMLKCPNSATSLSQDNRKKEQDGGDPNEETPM
Assay: Activation of recombinant human P2Y12 receptor expressed in CHOK1 cells assessed as stimulation of beta-arrestin recruitment at 10 uM incubated for 90 mins by luminescence based assay

| SMILES | Activity |
| --- | --- |
| Nc1nc(SCCC2CCCCC2)nc2c1ncn2[C@@H]1O[C@H](COP(=O)(O)CP(=O)(O)O)[C@@H](O)[C@H]1O | inactive |
| Nc1nc(Cl)c2ncn([C@@H]3O[C@H](COP(=O)(O)CP(=O)(O)O)[C@@H](O)[C@H]3O)c2n1 | inactive |

Further lines, results first:

| Activity | SMILES |
| --- | --- |
| inactive | Nc1nc(Cl)nc2c1ncn2[C@@H]1O[C@H](COP(=O)(O)CP(=O)(O)O)[C@@H](O)[C@H]1O |
| Active | Nc1ncnc2c1ncn2[C@@H]1O[C@H](COP(=O)(O)OP(=O)(O)O)[C@@H](O)[C@H]1O |

Reference: ChEMBL document CHEMBL4402566, “2-Substituted α,β-Methylene-ADP Derivatives: Potent Competitive Ecto-5'-nucleotidase (CD73) Inhibitors with Variable Binding Modes” (J Med Chem, 2020)
